MrgX1 ag: agonists of human MrgX1 receptor, primary screen, HEK293 cells, Fluo-4 calcium flux. Mas-related G-protein coupled receptor member X1 (Homo sapiens), Q96LB2. Fluo-4 calcium fluorescence, agonist mode; active compounds read high. B-score at 10 µM. actives 0.44% (n = 310,000). AID 588627, 2011;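 active = calcium response B-score plate-corrected fluorescence ratio at least 3 library SD, with starting fluorescence B-score inside 5 SD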
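Test system: Stable human MrgX1 HEK293 cell line | Schedule: Overnight plating before 1 h dye loading | Read-out basis: Baseline-normalised fluorescence change ratio, B-scored | Detection: Kinetic calcium dye fluorescence, Fluo-4 NW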
MrgX1 PAM: positive allosteric modulators of MrgX1, primary screen, HEK293 cells, Fluo-4 calcium flux | FDSS; active compounds read high | B-score at 10 µM | actives 0.63% (n = 310,000) | AID 588675, 2011;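 active = plate-corrected calcium response at least 3 library SD above typical, normal starting fluorescence, not activating the receptor alone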;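 note: compound read alongside a low EC10 to EC30 dose of BAM8-22 agonist; peak minus trough fluorescence over baseline measured at the second addition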
RGS4 pot: RGS4 potentiators or activators, primary screen, cell-based, HEK293 M3R inducible RGS4, calcium flux | carbachol calcium flux Fluo4; active compounds read low | B-score at 10 µM | actives 0.92% (n = 310,000);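 active = B-score of the integrated calcium signal more than 4 SD below the library mean, with starting fluorescence not abnormally high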;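 note: negative B-score means reduced calcium response which marks RGS4 activation or potentiation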
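Assay system: Inducible-RGS4 HEK293 cells carrying M3 receptor | Schedule: Compound preincubation 20 min at room temperature before agonist | Signal: Kinetic calcium fluorescence imaging with Fluo4-AM dye, 2 µM | Read-out basis: B score from integrated fluorescence ratio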
Kir21 block: inhibitors of mouse Kir2.1 inward-rectifier potassium channel; Inward rectifier potassium channel 2 (Mus musculus), P35561; HEK293-Kir2.1, FluxOR thallium flux fluorescence; active compounds read low; B-score at 10 µM; actives 0.85% (n = 310,000);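 active = fluorescence ratio B-score at or below minus 3 SD of library scores, with starting-brightness B-score within 2 SD, cut at about -4.2 in these data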;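 note: channel flux triggered by added potassium and thallium sulfate stimulus; B-score of peak minus minimum fluorescence over baseline after thallium stimulus; more negative B-score means stronger Kir2.1 block with less thallium influx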
Target sequence (P35561 whole entry, looked up): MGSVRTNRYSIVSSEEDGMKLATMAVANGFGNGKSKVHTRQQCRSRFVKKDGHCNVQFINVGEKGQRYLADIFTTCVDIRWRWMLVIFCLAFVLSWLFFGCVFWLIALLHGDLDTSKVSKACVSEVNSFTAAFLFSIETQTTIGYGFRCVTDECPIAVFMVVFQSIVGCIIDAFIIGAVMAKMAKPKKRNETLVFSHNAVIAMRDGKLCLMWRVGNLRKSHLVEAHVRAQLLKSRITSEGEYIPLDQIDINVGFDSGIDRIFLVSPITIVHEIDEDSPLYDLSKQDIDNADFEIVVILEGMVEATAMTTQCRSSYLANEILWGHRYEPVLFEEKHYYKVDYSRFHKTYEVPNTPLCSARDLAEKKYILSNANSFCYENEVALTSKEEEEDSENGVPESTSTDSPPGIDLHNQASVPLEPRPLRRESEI
RGS4 inh: RGS4 inhibitors, primary screen, cell-based, HEK293 M3R inducible RGS4, calcium flux | Regulator of G-protein signaling 4 (Homo sapiens), P49798 | Fluo-4 calcium flux; active compounds read high; triggered by carbachol at its EC20 | B-score at 10 µM | actives 0.45% (n = 310,000);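 active = B-score, a plate-corrected calcium signal, over three deviations above library mean, with baseline fluorescence within five deviations of library mean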;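 note: RGS4 expression induced by doxycycline in cells with stable M3 receptor; B-score is computed from the integrated fluorescence ratio over baseline after carbachol; higher B-score means a larger calcium signal and so more RGS4 inhibition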
Target sequence (P49798 whole entry, looked up): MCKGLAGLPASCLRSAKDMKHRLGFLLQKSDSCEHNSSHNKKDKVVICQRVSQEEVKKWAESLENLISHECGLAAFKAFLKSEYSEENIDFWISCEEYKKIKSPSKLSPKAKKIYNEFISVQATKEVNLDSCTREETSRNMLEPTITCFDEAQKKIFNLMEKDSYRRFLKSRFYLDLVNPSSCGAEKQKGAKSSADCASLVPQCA
MrgX1 antag: antagonists of human MrgX1 receptor, primary screen, HEK293 cells, Fluo-4 calcium flux; AID 588676, 2011; BAM8-22 antagonism; active compounds read low; B-score at 10 µM; Mas-related G-protein coupled receptor member X1 (Homo sapiens), Q96LB2; actives 1.3% (n = 310,000);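 active = calcium-response B-score plate-corrected more than 3 library SD below zero, starting fluorescence within 5 deviations, no agonist response on first addition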;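 note: peak minus trough fluorescence over baseline after final BAM8-22 challenge near maximal dose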
Active calls of the source: *; i = inactive; . = no result given. Sampled rows, rich in hits. Any-hit rate of the full collection: about 4.1%.

SMILES | MrgX1 ag | MrgX1 PAM | RGS4 pot | Kir21 block | RGS4 inh | MrgX1 antag
N/C(=N\OC(=O)c1ccc(Cl)c(Cl)c1)c1cccnc1 | i | i | i | 1.4 | i | i
COc1ccc(CNCC(O)(c2ccccc2)c2ccc(Cl)cc2)cc1 (centres undefined) | i | i | i | -5.9* | i | i
N#CCc1nc(CSc2nc3ccccc3o2)cs1 | i | i | i | -0.04 | i | i
O=C(COC(=O)CNC(=O)c1ccc(Cl)cc1Cl)NC(=O)NCc1ccccc1 | i | i | i | -1.3 | i | i
CCCCCC(=O)NNC(=S)NC(=O)c1ccc([N+](=O)[O-])cc1 | 61* | i | i | 0.99 | i | i
O=C(NC1CCN(Cc2ccccc2)C1)c1cc(COc2ccc(F)cc2F)on1 (centres undefined) | i | i | i | -4.4* | i | i
Cn1c(=N)n(CC(O)c2ccco2)c2ccccc21 (centres undefined) | i | i | i | -0.14 | i | i
C(=C1/CCCC2=C1Nc1ncnn1C2c1ccccc1)/c1ccccc1 (centres undefined) | i | 7.3* | i | -4 | i | -5*
O=C(/C=C/c1ccccc1)CC(O)(c1ccccc1)C(F)(F)C(F)F (centres undefined) | i | i | -8.9* | -3.4 | i | i
CCNC(=O)COC(=O)c1ccc(-n2nc(C)cc2C)cc1 | i | i | i | 0.25 | i | i
COc1ccccc1CNS(=O)(=O)c1ccc2[nH]cc(C(=O)O)c(=O)c2c1 | i | i | i | 1.3 | i | i
N#CC(C#N)=C(Nc1ccccc1)c1ccccc1 | i | i | i | -0.68 | i | i
Cc1ccc(CN2C(=O)N/C(=C/c3ccc(-c4ccc(C(=O)O)cc4)o3)C2=O)cc1 | i | i | i | -0.46 | i | i
Cc1ccccc1N/N=C/c1c(C)nc2ccccn12 | i | 8.5* | i | 1.5 | i | i
CCOc1cccc(CNCCO)c1OCc1ccc(Cl)cc1Cl | i | i | i | -6.1* | i | i
O=C(NCCc1ccccc1)NC(Cc1ccccc1)C(=O)O (centres undefined) | i | i | i | -1.1 | i | i
Cc1ccc(C(O)(C(=O)NN(C(=O)c2ccccc2)c2ccccc2)c2ccc(C)cc2)cc1 | i | i | i | 2.9 | i | i
Cc1cc(O)c(/C=N/OCc2ccc(Cl)cc2Cl)c(=O)o1 | i | i | i | 0.51 | i | i
CC(=O)Oc1ccc(N2C(=O)C3C4C=CC(CO)(O4)C3C2=O)cc1 (centres undefined) | i | i | i | -0.29 | i | i
COc1ccc(Cc2nnc(SC)[nH]c2=O)cc1OC | i | i | i | 0.67 | i | i
CCc1ccccc1NC(=O)COc1ccc(N2CC(C(N)=O)CC2=O)cc1 (centres undefined) | i | i | i | -0.03 | i | i
Brc1ccccc1/C=N/Nc1ccc2ccccc2n1 | i | 11* | i | 1.2 | i | i
O=c1c2cc(Br)ccc2nc(-c2ccc([N+](=O)[O-])cc2)n1O | 133* | i | i | 0.35 | i | i
c1ccc(Oc2ccc(-c3ccnc4nc(N5CCN(c6ccccc6)CC5)nn34)cc2)cc1 | i | i | i | 1.1 | i | i
COc1ccc(NCC(=O)N/N=C/c2ccc3c(c2)OCCO3)cc1 | i | i | i | -0.82 | i | i
SMILES | MrgX1 ag | MrgX1 PAM | RGS4 pot | Kir21 block | RGS4 inh | MrgX1 antag
CCN(CC)CCOC(=O)c1ccc(NC(=O)c2ccc(Cl)c(S(=O)(=O)N3CCCCCC3)c2)cc1 | i | i | i | 1.4 | i | -6.8*
Clc1ccc(CSc2cc3c(nn2)-c2ccccc2CC3)cc1Cl | i | i | -8.1* | 0.63 | i | i
O=c1c2ccccc2c(/C=N/c2nnc(Cc3ccccc3)s2)c(O)n1-c1ccc(Cl)cn1 | i | 16* | i | -0.72 | i | i
O=C(CCCC(=O)N(c1ccc2c(c1)OCCO2)C(C(=O)NC1CCCCC1)c1ccc(Cl)cc1)Nc1ccccn1 (centres undefined) | i | i | i | -1.2 | i | i
COc1cc(NC(=S)NC(=O)c2c(OC)cccc2OC)ccc1NC(=O)c1cccs1 | i | i | i | 0.95 | i | i
CCOC(=O)C1(C)C=C(Nc2ccc(O)cc2)C(=O)N1c1ccc(O)cc1 (centres undefined) | i | i | i | -0.03 | i | i
N#Cc1nc(COc2ccc(Cl)cc2)oc1N1CCN(Cc2ccccc2)CC1 | i | i | -7* | -0.19 | i | i
S=C(NCCC(c1ccccc1)c1ccccc1)Nc1ccccc1Cl | i | i | i | -0.91 | i | i
COc1ccc(OC)c(/C=C2\Oc3cc(OCC(=O)N4CC(O)C[C@H]4C(=O)O)ccc3C2=O)c1 (some centres undefined) | i | 14* | i | -1.2 | i | i
NCCCC[C@H](N[C@@H](CCc1ccccc1)C(=O)O)C(=O)N1CCC[C@H]1C(=O)O | i | i | i | . | i | i
CCOc1ccc(C(=O)NNC2CC(=O)N(CCc3ccccc3)C2=O)cc1OC (centres undefined) | i | i | i | -0.37 | i | -5.5*
C=CCOC(=O)C1=C(C)N=C2SCCC(=O)N2C1c1ccc(OC(=O)c2ccco2)cc1 (centres undefined) | i | i | i | -5* | i | i
Cc1ccc(/C=N/NC(=O)c2cccc(S(=O)(=O)Nc3ccccc3Cl)c2)o1 | i | 13* | i | 1.5 | i | i
CSc1nnc2c(n1)[nH]c1c(C)cccc12 | i | i | i | 1.8 | i | -4.7*
COc1ccc(OC)c2sc(N(CCN(C)C)C(=O)c3ccc4ccccc4c3)nc12 | i | i | i | 0.33 | i | i
C[C@]12CC(O)C3C(CCC4=CC(=O)CC[C@@]43C)C1CCC2c1csc(-c2ccccc2)n1 (some centres undefined) | i | i | -9.6* | 1.2 | i | i
Cc1ccc(Nc2nc(-c3cccnc3)nc3ccccc23)cc1 | i | i | i | 0.28 | i | i
O=C1Nc2ccccc2C1=Nc1ccc(Cl)cc1 | i | i | i | 1.5 | i | i
